From ChEMBL document CHEMBL4312027, “Synthesis, characterization, and biological activity of a triphenylphosphonium-containing imidazolium salt against select bladder cancer cell lines” (Eur J Med Chem, 2020)
Activity calls are given as the source filed them. No cut-off for these calls is given here.

Assays:
[1] = system: RT-112; experiment: Cytotoxicity against human RT112 cells assessed as cellular fragmentation at 250 to 500 uM incubated for 1 hr and measured at 24 hrs after treatment; format: functional, cell-based
[2] = system: NCI-H226; experiment: Growth inhibition of human NCI-H226 cells assessed as growth percent at 10 uM incubated for 48 hrs by sulforhodamine B assay relative to control; format: functional; conditions: NCI-H226, 48 h, read-out: Activity
[3] = system: RT-4; experiment: Growth inhibition of human RT4 cells measured after 1 hr by Celltiter-Glo luminescent cell viability assay; format: functional; conditions: RT-4, 1 h
In short: (§1)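 Cells seeded 10000/well, 24 h, then exposed in ATCC-recommended medium to 62.5–2000 μM (two-fold steps) or vehicle for the set time (5–60 min), then normal medium. After 24 h, plates equilibrated 30 min at room temperature, CellTiter-Glo added, 2 min at room temperature, luminescence read. Survival relative to vehicle control; quadruplicate.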

[4] = system: HCC 2998; experiment: Growth inhibition of human HCC2998 cells assessed as growth percent at 10 uM incubated for 48 hrs by sulforhodamine B assay relative to control; format: functional; conditions: HCC 2998, 48 h, read-out: Activity
[5] = system: SF-539; experiment: Growth inhibition of human SF539 cells assessed as growth percent at 10 uM incubated for 48 hrs by sulforhodamine B assay relative to control; format: functional; conditions: SF-539, 48 h, read-out: Activity
[6] = system: CCRF-CEM; experiment: Growth inhibition of human CCRF-CEM cells assessed as growth percent at 10 uM incubated for 48 hrs by sulforhodamine B assay relative to control; format: functional; conditions: read-out: Activity
[7] = system: RT-112; experiment: Induction of apoptosis in human RT112 cells assessed as increase in PARP cleavage at 500 uM incubated for 1 hr and measured immediately after treatment by Western blot analysis; format: functional, cell-based
In short: (§2)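 RT112 seeded 300,000/well; after 24 h, 250 or 500 μM or vehicle. Cells plus floating debris harvested immediately or 24 h after treatment, lysed in RIPA with protease inhibitors. About 30 μg protein heated 10 min at 95 °C with DTT, run on SDS-PAGE. Immunoblotted for PARP and caspase 9, Ran as loading control, ECL detection.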

[8] = system: Mus musculus; experiment: Antitumor activity against anesthetized BBN-induced bladder tumor mouse model assessed as increase in cleaved caspase 3 level in dysplasia region at 1500 uM administered via intravesical instillation treated for 1 hr administered as 2 doses at 24 hrs interval and measured at 24 hrs after final treatment by hematoxylin and eosin staining based immunohistochemical analysis; format: functional, organism-based
[9] = system: RT-4; experiment: Growth inhibition of human RT4 cells at 250 uM measured after 5 to 60 mins by Celltiter-Glo luminescent cell viability assay; format: functional, cell-based; in short: as §1
[10] = system: A498; experiment: Growth inhibition of human A498 cells assessed as growth percent at 10 uM incubated for 48 hrs by sulforhodamine B assay relative to control; format: functional; conditions: A498, 48 h, read-out: Activity
[11] = system: TK-10; experiment: Growth inhibition of human TK10 cells assessed as growth percent at 10 uM incubated for 48 hrs by sulforhodamine B assay relative to control; format: functional; conditions: TK-10, 48 h, read-out: Activity
[12] = system: OVCAR-4; experiment: Growth inhibition of human OVCAR4 cells assessed as growth percent at 10 uM incubated for 48 hrs by sulforhodamine B assay relative to control; format: functional; conditions: OVCAR-4, 48 h, read-out: Activity
[13] = system: NCI-H460; experiment: Growth inhibition of human NCI-H460 cells assessed as growth percent at 10 uM incubated for 48 hrs by sulforhodamine B assay relative to control; format: functional; conditions: NCI-H460, 48 h, read-out: Activity
[14] = system: J82; experiment: Anticlonogenic activity against human J82 cells assessed as decrease in colony formation at 250 to 500 uM incubated for 1 hr measured after culturing in normal medium for 10 days by crystal violet staining assay; format: functional, cell-based
In short: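 Cells seeded at 500/well, treated 24 h later with 250 or 500 μM drug or vehicle for 1 h. Cells were then grown in normal media for 10 days, stained with 0.5% crystal violet in 20% MeOH/water at 4 °C for 5 min, washed, dried and imaged. Run in triplicate.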

[15] = system: NCI-H322M; experiment: Growth inhibition of human NCI-H322M cells assessed as growth percent at 10 uM incubated for 48 hrs by sulforhodamine B assay relative to control; format: functional; conditions: read-out: Activity
[16] = system: U-251; experiment: Growth inhibition of human U251 cells assessed as growth percent at 10 uM incubated for 48 hrs by sulforhodamine B assay relative to control; format: functional; conditions: U-251, 48 h, read-out: Activity
[17] = system: RT-112; experiment: Induction of apoptosis in human RT112 cells assessed as caspase 9 cleavage at 500 uM incubated for 1 hr and measured immediately after treatment by Western blot analysis; format: functional, cell-based; in short: as §2
[18] = system: RT-4; experiment: Growth inhibition of human RT4 cells at 1000 uM measured after 15 to 60 mins by Celltiter-Glo luminescent cell viability assay relative to control; format: functional; conditions: read-out: GI; in short: as §1
[19] = system: OVCAR-5; experiment: Growth inhibition of human OVCAR5 cells assessed as growth percent at 10 uM incubated for 48 hrs by sulforhodamine B assay relative to control; format: functional; conditions: OVCAR-5, 48 h, read-out: Activity
[20] = system: 786-0; experiment: Growth inhibition of human 786-0 cells assessed as growth percent at 10 uM incubated for 48 hrs by sulforhodamine B assay relative to control; format: functional; conditions: 786-0, 48 h, read-out: Activity
[21] = system: SNB-75; experiment: Growth inhibition of human SNB75 cells assessed as growth percent at 10 uM incubated for 48 hrs by sulforhodamine B assay relative to control; format: functional; conditions: SNB-75, 48 h, read-out: Activity
[22] = system: RT-112; experiment: Cell cycle arrest in human RT112 cells assessed as cell accumulation at sub-G1 phase at 500 uM incubated for 1 hr measured after culturing in normal medium for 24 hrs by propidium iodide/RNase staining based FACScan flow cytometry analysis; format: functional
In short: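 Seeded at 300,000 cells/well in triplicate per treatment; 24 h later exposed to 250 or 500 μM or vehicle for 1 h. After 24 h in normal media, media plus cells were collected, washed, fixed in cold 70% ethanol (4 °C, 30 min), treated with phosphate citric acid buffer, stained with PI/RNase and gated for sub-G1 by flow cytometry.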

[23] = system: IGROV-1; experiment: Growth inhibition of human IGROV1 cells assessed as growth percent at 10 uM incubated for 48 hrs by sulforhodamine B assay relative to control; format: functional; conditions: IGROV-1, 48 h, read-out: Activity
[24] = system: LOX IMVI; experiment: Growth inhibition of human LOXIMVI cells assessed as growth percent at 10 uM incubated for 48 hrs by sulforhodamine B assay relative to control; format: functional; conditions: read-out: Activity
[25] = system: NCI-H23; experiment: Growth inhibition of human NCI-H23 cells assessed as growth percent at 10 uM incubated for 48 hrs by sulforhodamine B assay relative to control; format: functional; conditions: NCI-H23, 48 h, read-out: Activity
[26] = system: SF-295; experiment: Growth inhibition of human SF295 cells assessed as growth percent at 10 uM incubated for 48 hrs by sulforhodamine B assay relative to control; format: functional; conditions: SF-295, 48 h, read-out: Activity
[27] = system: UACC-62; experiment: Growth inhibition of human UACC62 cells assessed as growth percent at 10 uM incubated for 48 hrs by sulforhodamine B assay relative to control; format: functional; conditions: UACC-62, 48 h, read-out: Activity

[Br-].[Br-].c1ccc([P+](CCCc2n(Cc3ccc4ccccc4c3)c3ccccc3[n+]2Cc2ccc3ccccc3c2)(c2ccccc2)c2ccccc2)cc1
Activity [1]: Active | growth at 10 µM [2]: 83.5% | GI50 [3]: 150 µM | growth at 10 µM [4]: 53.9% | growth at 10 µM [5]: 36.8% | growth at 10 µM [6]: 43.1% | Activity [7]: Active | Activity [8]: Active | growth inhibition (GI) [9]: Active | growth at 10 µM [10]: 67.2% | growth at 10 µM [11]: 89.2% | growth at 10 µM [12]: 74.4% | growth at 10 µM [13]: 34.8% | inhibition [14]: Active | growth at 10 µM [15]: 63.8% | growth at 10 µM [16]: 46.5% | Activity [17]: inactive | inhibition of growth at 1000 µM [18]: 100% | growth at 10 µM [19]: 60.1% | growth at 10 µM [20]: 70.8% | growth at 10 µM [21]: 91% | Activity [22]: inactive | growth at 10 µM [23]: 20.8% | growth at 10 µM [24]: 13.8% | growth at 10 µM [25]: 44% | growth at 10 µM [26]: 41.1% | growth at 10 µM [27]: 37.8%
